This is an account of results in ChEMBL document CHEMBL2346636, “Synthesis and biological evaluation of substituted imidazoquinoline derivatives as mPGES-1 inhibitors” (Bioorg Med Chem, 2013).

The nature of data set [1]: Half life of the compound in TFA at room temperature. Type of data set: physicochemical. The essentials:
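SEM- and Boc-protected compounds in TFA (100 equiv) at room temperature. Deprotection was monitored and reported as the time to half-conversion (T1/2) and the time to full conversion.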

Data set [2] can be described thus: Stability of the compound in NaOH/THF at room temperature. Type of data set: physicochemical. Put shortly: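 SEM-protected compound in 1 M NaOH (10 equiv) in THF at room temperature. Deprotection was monitored for up to 12 h.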
A short description of data set [3]: Half life of the compound in TBAF/THF under reflux.
Data set [4] in a line: Half life of the compound in HCl/THF at room temperature. It counts as physicochemical. Put shortly:
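Boc-protected compound in 4 M HCl (10 equiv) in THF at room temperature. Deprotection was followed over time and reported as the time to half-conversion (T1/2) and the time to completion.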

A short description of data set [5]: Half life of the compound in NaOH/THF/MeOH at room temperature. Type of data set: physicochemical. The essentials: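 Boc-protected compound in 1 M NaOH (10 equiv) in THF/MeOH at room temperature. Deprotection was followed and reported as T1/2 (half-deprotection time) and the time to complete deprotection.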
The next data set addresses T1, Prostaglandin E synthase (Homo sapiens, UniProt O14684).
T1 sequence (O14684 whole entry): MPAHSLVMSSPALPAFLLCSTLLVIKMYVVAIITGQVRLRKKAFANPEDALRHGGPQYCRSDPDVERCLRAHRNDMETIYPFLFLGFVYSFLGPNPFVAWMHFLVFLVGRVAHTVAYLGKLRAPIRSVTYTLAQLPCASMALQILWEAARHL
Kind of data set: Inhibition of mPGES1 (unknown origin) transfected in HEK293 cells co-expressing COX1 using arachidonic acid as substrate assessed as inhibition of PGE2 production incubated for 30 mins prior to arachidonic acid addition measured after 60 mins by HTRF assay. Type of data set: cell-based. Put shortly: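 Enzyme source was microsomes from HEK293 cells co-transfected with mPGES-1 and COX-1, in 100 mM Tris-HCl pH 8.0 with 5 mM EDTA, 1 mM GSH, phenol and hematin. Compound was added in DMSO (final 1%) and preincubated 30 min at room temperature. Arachidonic acid in 0.1 M KOH started the reaction, which ran 60 min at room temperature. It was stopped with 1 M HCl, neutralized with 1 M NaOH, and PGE2 was quantified by HTRF.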
On the technique in general: TR-FRET usually uses a lanthanide donor and a delayed reading to cut background.

A value given as a limit tells only on which side of the number the result lay.

The term half-life denotes the time in which the quantity being followed falls by half. What is called IC50 is the midpoint of a concentration-inhibition curve.

With `Cn1c(=O)c2c(nc(-c3ccccc3Cl)n2COCC[Si](C)(C)C)c2ccc(Br)cc21`, the half-life is under 5 min in data set [1] and 30 min in data set [3]. The Stability entry in data set [2] is “Stable”.

Regarding `Cn1c(=O)c2c(nc(-c3ccccc3Cl)n2C(=O)OC(C)(C)C)c2ccc(Br)cc21`, the values for the half-life in data set [4], in data set [1] and in data set [5] were 30 min, under 5 min and 15 min, respectively.

As to `Nc1nc2cc(Br)ccc2c2[nH]c(-c3ccccc3Cl)nc12`, the half-maximal inhibitory concentration (IC50) on Prostaglandin E synthase worked out at 1070 nM.

As to `CNc1nc2cc(Br)ccc2c2nc(-c3ccccc3Cl)[nH]c12`, on Prostaglandin E synthase, the IC50 came to 631 nM.

For the molecule `CN(C)c1nc2cc(Br)ccc2c2[nH]c(-c3ccccc3Cl)nc12`, the concentration for half-maximal inhibition (IC50) at Prostaglandin E synthase was 387 nM.

`S=c1[nH]c2cc(Br)ccc2c2nc(-c3ccccc3Cl)[nH]c12`: the IC50 on Prostaglandin E synthase amounted to 83 nM.

As for `CSc1nc2cc(Br)ccc2c2nc(-c3ccccc3Cl)[nH]c12`, at Prostaglandin E synthase, the IC50 was 31 nM.

With `CCSc1nc2cc(Br)ccc2c2[nH]c(-c3ccccc3Cl)nc12`, the IC50 on Prostaglandin E synthase was 59 nM.

`Cn1c(=O)c2[nH]c(-c3ccccc3Cl)nc2c2ccc(Br)cc21`: at Prostaglandin E synthase, the IC50 came to 85 nM.

With `CCn1c(=O)c2[nH]c(-c3ccccc3Cl)nc2c2ccc(Br)cc21`, on Prostaglandin E synthase, the IC50 worked out at 106 nM.

On to `O=c1c2[nH]c(-c3ccccc3Cl)nc2c2ccc(Br)cc2n1Cc1ccccc1`, for which the half-maximal inhibitory concentration (IC50) at Prostaglandin E synthase amounted to 226 nM.

Regarding `Cn1c(-c2ccccc2Cl)nc2c(=O)[nH]c3cc(Br)ccc3c21`, the IC50 at Prostaglandin E synthase was over 10000 nM.

Consider `Cn1c(-c2ccccc2Cl)nc2c3ccc(Br)cc3[nH]c(=O)c21`, for which, on Prostaglandin E synthase, the IC50 was 9810 nM.

With `O=c1[nH]c2cc(Br)ccc2c2nc(-c3ccccc3Cl)n(Cc3ccccc3)c12`, on Prostaglandin E synthase, the IC50 is over 10000 nM.

Regarding `Cn1c(-c2ccccc2Cl)nc2c3ccc(Br)cc3n(C)c(=O)c21`, at Prostaglandin E synthase, the IC50 is over 10000 nM.
